This note sets out measurements from ChEMBL document CHEMBL5036319, “Discovery of Novel Benzothiazepinones as Irreversible Covalent Glycogen Synthase Kinase 3β Inhibitors for the Treatment of Acute Promyelocytic Leukemia” (J Med Chem, 2021).

Activity calls are given as the source filed them. The calls are words filed in the database; no cut-off is given here.

What is called IC50 is the concentration that gives 50% inhibition. The inhibition is the percentage by which the read-out fell short of the control.

The subject of series [1] is HL-60. The series can be described thus: Cytotoxicity against human HL-60 cells assessed as reduction in cell viability measured after 24 hrs by CCK-8 assay. In kind it is functional, cell-based. The settings on record: HL-60, 24 h. An outline of the steps:
(§1)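 Cells were grown in RPMI-1640 or high-glucose DMEM with 10% FBS at 37 °C, 5% CO2, and seeded at 3 × 10^4 cells/well. Exposure was 24 h across serial concentrations (0−1000 μM in the screen). […] Three independent experiments, mean ± SEM.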
(Tetrazolium assays rely on reduction of a dye to a coloured formazan, in cell work by metabolically active cells.)

Series [2] addresses T1, Glycogen synthase kinase-3 beta (Homo sapiens, UniProt P49841). Briefly: Non-competitive inhibition of recombinant human GSK-3beta using GS-2 peptide as substrate at 2 to 4 uM incubated for 10 mins in presence of varying levels of ATP by double reciprocal plot analysis. The settings on record: dose 2-4 µM.
Target sequence in this assay (P49841 whole entry, looked up): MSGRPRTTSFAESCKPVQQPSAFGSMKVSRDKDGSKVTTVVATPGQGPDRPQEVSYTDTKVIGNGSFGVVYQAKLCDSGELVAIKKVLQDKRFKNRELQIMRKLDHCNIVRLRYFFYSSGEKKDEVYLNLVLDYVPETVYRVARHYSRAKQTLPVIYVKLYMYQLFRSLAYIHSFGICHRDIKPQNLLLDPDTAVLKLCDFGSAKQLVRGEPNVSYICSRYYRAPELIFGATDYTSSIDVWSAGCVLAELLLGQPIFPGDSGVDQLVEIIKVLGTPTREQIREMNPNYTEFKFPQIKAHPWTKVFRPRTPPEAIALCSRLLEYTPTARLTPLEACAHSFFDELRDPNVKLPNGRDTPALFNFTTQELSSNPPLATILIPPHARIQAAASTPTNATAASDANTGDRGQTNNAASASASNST
Series [3] has as its target Platelet-derived growth factor receptor alpha (Homo sapiens) (UniProt P16234). The series can be described thus: Inhibition of PDGFRalpha (unknown origin) at 100 uM incubated for 60 mins by ELISA relative to control. An outline of the steps:
(§2)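 Tyrosine kinase ELISA on plates precoated with poly(Glu,Tyr) 4:1 substrate. Reaction used 10 μM ATP in buffer (50 mM HEPES pH 7.4, 50 mM MgCl2, 0.5 mM MnCl2, 0.2 mM Na3VO4, 1 mM DTT) with compound in 1% DMSO. Purified kinase started the reaction, 60 min at 37 °C. Detection by anti-phosphotyrosine PY99 then HRP anti-mouse IgG with o-phenylenediamine/H2O2. Read at 490 nm; inhibition = [1 − A490/A490 control] × 100%.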

The target of series [4] is Receptor tyrosine-protein kinase erbB-4 (Homo sapiens) (UniProt Q15303). The series can be described thus: Inhibition of ERBB4 (unknown origin) at 100 uM incubated for 60 min by ELISA relative to control. An outline of the steps:
as §2
(In general: ELISA stands for enzyme-linked immunosorbent assay.)

Series [5] has as its system NB-4. Briefly: Cytotoxicity against human NB-4 cells assessed as reduction in cell viability measured after 24 hrs by CCK-8 assay. The format is functional, cell-based. The settings on record: NB-4, 24 h. An outline of the steps: as §1
Series [6] has as its system Raji. The series can be described thus: Cytotoxicity against human Raji cells assessed as reduction in cell viability measured after 24 hrs by CCK-8 assay. The format is functional, cell-based. An outline of the steps: as §1
Series [7] in a line: Thiol reactivity of compound with mercaptoethanol measured after 24 hrs by 1H-NMR analysis. In kind it is physicochemical.
For series [8], the system named is MOLT-4. Briefly: Cytotoxicity against human MOLT-4 cells assessed as reduction in cell viability measured after 24 hrs by CCK-8 assay. The format is functional, cell-based. The settings on record: MOLT-4, 24 h. The method, boiled down: as §1
Series [9] deals with Proto-oncogene tyrosine-protein kinase receptor Ret (Homo sapiens) (UniProt P07949). The series can be described thus: Inhibition of RET (unknown origin) at 100 uM incubated for 60 mins by ELISA relative to control. The method, boiled down:
as §2

Series [10] concerns the target Vascular endothelial growth factor receptor 2 (Homo sapiens) (UniProt P35968). The series can be described thus: Inhibition of KDR (unknown origin) at 100 uM incubated for 60 mins by ELISA relative to control. The method, boiled down: as §2
Series [11] addresses Fibroblast growth factor receptor 1 (Homo sapiens) (UniProt P11362). Briefly: Inhibition of FGFR1 (unknown origin) at 100 uM incubated for 60 mins by ELISA relative to control. The method, boiled down:
as §2

The target of series [12] is T1, Glycogen synthase kinase-3 beta. Briefly: Inhibition of recombinant human GSK-3beta using GS-2 peptide as substrate incubated for 30 mins in presence of ATP by kinase-glo luminescence assay.
Target sequence in this assay (P49841 whole entry): as the sequence (P49841 whole entry, looked up) above
Series [13] shares this target. Briefly: Irreversible inhibition of recombinant human GSK-3beta preincubated for upto 10 mins by double reciprocal plot analysis. The following applies: time min <=10, TDE = time-dependent effect. An outline of the steps:
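Irreversibility tested in the Kinase-Glo GSK-3β assay. Inhibitor at 6.25 and 12.5 μM was preincubated with enzyme for 0, 5 or 10 min. Each point is the mean of two separate experiments done in triplicate.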
Target sequence in this assay (P49841 whole entry, looked up): as above

Series [14] addresses Platelet-derived growth factor receptor beta (Homo sapiens) (UniProt P09619). The series can be described thus: Inhibition of PDGFRbeta (unknown origin) at 100 uM incubated for 60 mins by ELISA relative to control. The method, boiled down: as §2
Series [15] has as its target T1, Glycogen synthase kinase-3 beta. The series can be described thus: Non-competitive inhibition of recombinant human GSK-3beta at 2 to 4 uM using varying concentration of GS-2 as substrate incubated for 10 mins in presence of ATP by double reciprocal plot analysis. The settings on record: dose 2-4 µM.
Target sequence in this assay (P49841 whole entry, looked up): as above
The target in series [16] is Vascular endothelial growth factor receptor 1 (Homo sapiens) (UniProt P17948). Briefly: Inhibition of Flt-1 (unknown origin) at 100 uM incubated for 60 mins by ELISA relative to control. The method, boiled down:
as §2

For series [17], the target named is Mast/stem cell growth factor receptor Kit (Homo sapiens) (UniProt P10721). The series can be described thus: Inhibition of c-Kit (unknown origin) at 100 uM incubated for 60 mins by ELISA relative to control. An outline of the steps: as §2
Mast/stem cell growth factor receptor Kit (Homo sapiens), sequence (P10721 whole entry): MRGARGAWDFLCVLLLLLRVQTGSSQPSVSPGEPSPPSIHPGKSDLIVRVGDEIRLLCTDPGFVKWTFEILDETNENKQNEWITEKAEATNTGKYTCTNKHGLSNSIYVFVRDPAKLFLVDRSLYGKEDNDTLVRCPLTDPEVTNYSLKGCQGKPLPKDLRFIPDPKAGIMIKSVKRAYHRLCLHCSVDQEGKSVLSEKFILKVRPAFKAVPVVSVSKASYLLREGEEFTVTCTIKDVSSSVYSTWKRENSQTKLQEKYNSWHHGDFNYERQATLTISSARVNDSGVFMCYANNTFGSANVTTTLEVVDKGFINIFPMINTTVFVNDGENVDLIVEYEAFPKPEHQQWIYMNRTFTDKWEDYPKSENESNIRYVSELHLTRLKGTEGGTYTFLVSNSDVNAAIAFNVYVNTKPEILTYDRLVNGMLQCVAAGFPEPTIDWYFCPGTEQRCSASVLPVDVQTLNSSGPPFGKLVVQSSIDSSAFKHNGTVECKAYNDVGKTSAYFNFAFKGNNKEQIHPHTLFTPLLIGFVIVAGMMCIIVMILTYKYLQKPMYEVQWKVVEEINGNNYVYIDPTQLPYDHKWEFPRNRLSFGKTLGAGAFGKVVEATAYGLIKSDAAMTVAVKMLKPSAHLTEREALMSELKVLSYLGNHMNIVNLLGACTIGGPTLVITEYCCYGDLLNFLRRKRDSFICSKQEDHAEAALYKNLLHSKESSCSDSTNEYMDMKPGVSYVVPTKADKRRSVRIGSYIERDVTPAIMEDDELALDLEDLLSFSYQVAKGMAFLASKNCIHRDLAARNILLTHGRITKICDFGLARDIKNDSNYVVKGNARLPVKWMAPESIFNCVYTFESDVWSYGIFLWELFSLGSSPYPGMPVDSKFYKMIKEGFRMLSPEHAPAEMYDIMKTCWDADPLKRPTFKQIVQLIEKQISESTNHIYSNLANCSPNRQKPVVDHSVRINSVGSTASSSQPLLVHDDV

Vascular endothelial growth factor receptor 2 (Homo sapiens), sequence (P35968 whole entry): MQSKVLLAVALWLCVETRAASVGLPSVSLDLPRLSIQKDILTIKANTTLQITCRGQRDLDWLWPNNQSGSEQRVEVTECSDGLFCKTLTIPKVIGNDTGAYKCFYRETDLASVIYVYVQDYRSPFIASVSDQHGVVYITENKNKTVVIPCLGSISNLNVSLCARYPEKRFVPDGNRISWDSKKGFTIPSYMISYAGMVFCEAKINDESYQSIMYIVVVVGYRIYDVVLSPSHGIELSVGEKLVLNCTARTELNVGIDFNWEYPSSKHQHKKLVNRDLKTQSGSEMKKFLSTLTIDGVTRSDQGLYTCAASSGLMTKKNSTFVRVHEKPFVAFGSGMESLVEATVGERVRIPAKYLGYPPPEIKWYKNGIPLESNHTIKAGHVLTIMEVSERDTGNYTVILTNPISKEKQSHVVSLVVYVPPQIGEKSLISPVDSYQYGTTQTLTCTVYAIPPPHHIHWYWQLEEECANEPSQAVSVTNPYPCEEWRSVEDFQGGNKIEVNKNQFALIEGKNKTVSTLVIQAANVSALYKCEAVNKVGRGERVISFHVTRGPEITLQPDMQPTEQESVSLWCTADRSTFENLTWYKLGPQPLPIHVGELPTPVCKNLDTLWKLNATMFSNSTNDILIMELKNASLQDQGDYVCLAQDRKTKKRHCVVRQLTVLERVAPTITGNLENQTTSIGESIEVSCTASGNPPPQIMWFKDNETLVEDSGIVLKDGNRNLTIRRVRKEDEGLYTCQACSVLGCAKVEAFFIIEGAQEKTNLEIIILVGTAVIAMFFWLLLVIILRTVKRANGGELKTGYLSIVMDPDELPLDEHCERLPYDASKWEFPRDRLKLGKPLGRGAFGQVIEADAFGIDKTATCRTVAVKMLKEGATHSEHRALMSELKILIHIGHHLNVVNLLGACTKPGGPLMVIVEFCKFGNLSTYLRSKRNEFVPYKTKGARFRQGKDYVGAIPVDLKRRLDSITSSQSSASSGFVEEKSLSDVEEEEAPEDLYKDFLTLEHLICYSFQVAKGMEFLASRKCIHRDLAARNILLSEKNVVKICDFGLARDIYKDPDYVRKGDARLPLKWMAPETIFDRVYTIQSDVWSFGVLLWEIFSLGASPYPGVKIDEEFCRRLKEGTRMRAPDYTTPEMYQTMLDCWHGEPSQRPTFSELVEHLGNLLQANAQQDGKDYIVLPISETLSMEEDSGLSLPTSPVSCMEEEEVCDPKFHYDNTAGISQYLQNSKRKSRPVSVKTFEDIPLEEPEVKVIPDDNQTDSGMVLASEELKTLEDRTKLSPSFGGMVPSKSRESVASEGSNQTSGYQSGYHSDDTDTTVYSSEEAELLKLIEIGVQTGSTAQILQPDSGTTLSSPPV
Platelet-derived growth factor receptor alpha (Homo sapiens), sequence (P16234 whole entry): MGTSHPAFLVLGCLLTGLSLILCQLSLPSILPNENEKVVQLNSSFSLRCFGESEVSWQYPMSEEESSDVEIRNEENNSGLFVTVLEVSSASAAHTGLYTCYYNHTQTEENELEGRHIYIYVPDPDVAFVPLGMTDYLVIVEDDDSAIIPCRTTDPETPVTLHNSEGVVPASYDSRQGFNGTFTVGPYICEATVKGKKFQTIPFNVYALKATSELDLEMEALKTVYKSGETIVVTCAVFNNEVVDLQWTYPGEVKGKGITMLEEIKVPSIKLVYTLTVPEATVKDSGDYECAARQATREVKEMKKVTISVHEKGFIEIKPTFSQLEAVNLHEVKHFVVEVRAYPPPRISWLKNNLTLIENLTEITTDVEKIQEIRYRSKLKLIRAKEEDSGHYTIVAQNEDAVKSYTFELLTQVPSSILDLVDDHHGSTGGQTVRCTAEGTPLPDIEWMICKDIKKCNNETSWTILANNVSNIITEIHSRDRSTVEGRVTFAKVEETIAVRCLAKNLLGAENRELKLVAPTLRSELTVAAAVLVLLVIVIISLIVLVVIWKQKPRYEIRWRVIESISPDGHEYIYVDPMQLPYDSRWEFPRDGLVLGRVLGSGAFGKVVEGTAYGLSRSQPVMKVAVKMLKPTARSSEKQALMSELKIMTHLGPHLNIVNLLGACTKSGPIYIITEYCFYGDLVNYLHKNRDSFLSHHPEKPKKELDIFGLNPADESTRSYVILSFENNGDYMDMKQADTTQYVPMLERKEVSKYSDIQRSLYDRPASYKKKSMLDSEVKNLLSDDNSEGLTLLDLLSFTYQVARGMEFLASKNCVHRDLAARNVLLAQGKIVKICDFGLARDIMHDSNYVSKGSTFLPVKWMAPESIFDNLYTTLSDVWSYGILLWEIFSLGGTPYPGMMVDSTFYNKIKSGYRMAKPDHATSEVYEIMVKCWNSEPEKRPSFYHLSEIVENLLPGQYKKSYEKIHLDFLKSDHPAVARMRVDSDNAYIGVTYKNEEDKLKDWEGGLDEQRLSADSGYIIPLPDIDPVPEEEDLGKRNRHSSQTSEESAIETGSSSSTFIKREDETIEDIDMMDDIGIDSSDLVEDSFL
Fibroblast growth factor receptor 1 (Homo sapiens), sequence (P11362 22-822 limits assumed): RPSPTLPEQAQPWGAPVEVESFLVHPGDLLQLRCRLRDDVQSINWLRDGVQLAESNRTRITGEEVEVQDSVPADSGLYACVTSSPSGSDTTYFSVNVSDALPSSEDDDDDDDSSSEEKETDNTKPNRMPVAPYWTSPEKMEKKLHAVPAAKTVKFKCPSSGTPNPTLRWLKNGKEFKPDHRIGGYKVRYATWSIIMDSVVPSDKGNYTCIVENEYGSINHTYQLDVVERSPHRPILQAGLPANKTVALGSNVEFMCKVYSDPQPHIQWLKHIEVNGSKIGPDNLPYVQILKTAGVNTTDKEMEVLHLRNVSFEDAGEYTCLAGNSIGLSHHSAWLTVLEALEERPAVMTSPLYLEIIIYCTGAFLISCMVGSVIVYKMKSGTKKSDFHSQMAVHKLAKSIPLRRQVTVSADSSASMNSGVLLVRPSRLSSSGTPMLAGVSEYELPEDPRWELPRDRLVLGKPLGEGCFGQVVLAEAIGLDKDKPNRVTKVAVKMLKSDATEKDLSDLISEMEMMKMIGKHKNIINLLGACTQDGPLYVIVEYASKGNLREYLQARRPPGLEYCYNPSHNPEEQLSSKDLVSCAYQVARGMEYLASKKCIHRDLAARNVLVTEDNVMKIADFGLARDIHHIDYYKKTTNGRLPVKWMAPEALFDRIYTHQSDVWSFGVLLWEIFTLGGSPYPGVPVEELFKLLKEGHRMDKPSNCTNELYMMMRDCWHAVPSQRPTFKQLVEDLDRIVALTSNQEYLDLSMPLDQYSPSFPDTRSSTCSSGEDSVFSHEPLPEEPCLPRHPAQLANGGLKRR

For the compound `C=CC(=O)N1C(=O)CC(c2ccccc2)Sc2ccccc21` (configuration not stated), the IC50 in series [1] was 97.4 µM; in series [5] it was 35.5 µM; in series [6] it was 74 µM; in series [8], 85.9 µM; in series [12], 6.6 µM. The inhibition entry in series [2] and in series [15] was “Active” throughout. Also, the inhibition in series [3] was 6.5%; in series [4], 0%; in [9], 0%; in [10], 0%; in [11], 0%; in series [13], “Tde”. The inhibition stood at 2.7% in [14], 1.7% in series [16] and 26.9% in series [17]. In series [7], the Drug metabolism result is reported as “Metabolite_Detected”.
